Key:
[1] = Inhibition of nuclear factor of activated T-cells (NFAT) mediated transcription of beta-galactosidase in J.NFATZ.1 cells; format: functional, cell-based, T-cell
Jurkat [2] = experiment: Binding affinity was measured on jurkat cell membrane using [3H3C] as radioligand.; format: functional, cell membranes, Homo sapiens
Jurkat [3] = experiment: Binding affinity was measured on jurkat cell membrane using [3H3C] as radioligand; format: functional, cell membranes, Homo sapiens
Jurkat [4] = experiment: Inhibition of beta-galactosidase as expression in J.NFATZ.1 cells at 10 uM mediated by nuclear factor of activated T-cells transcription; format: functional
Jurkat [5] = experiment: Concentration required to inhibit nuclear factor of activated T-cells mediated transcription of beta-galactosidases expression in J.NFATZ.1 cells; Not active; format: functional, cell-based
Summary of the method: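 J.NFATZ.1 cells, 1.25×10^5 per well, were stimulated with PMA (2 ng/mL final) and ionomycin (25 μM final) in the presence of compound (0.1% DMSO final). Incubation 5 h at 37 °C. Cells were lysed and incubated 1 h at 37 °C with 4-methylumbelliferyl β-D-galactoside (10 μg/mL final, pH 7.8). Fluorescence read at […]. IC50 obtained by four-parameter logistic fit.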

CC(C)Cn1c(=O)n(C)c(=O)c2cn(C3Cc4cccc5cccc3c45)cc21 (centres undefined)
IC50 ([1]; T-cell): 8 nM

CCCCOc1ccc(Cn2cc3c(=O)n(C)c(=O)n(CC(C)C)c3c2)cc1
IC50 ([1]; T-cell): 190 nM

CC(C)Cn1c(=O)n(C)c(=O)c2cn(Cc3ccccc3Cl)cc21
IC50 ([1]; T-cell): 260 nM | Ki (Jurkat [2]): 122 nM

CSc1c2c(=O)n(C)c(=O)n(CC(C)C)c2cn1Cc1cccc2ccccc12
IC50 ([1]; T-cell): 89 nM

CC(C)Cn1c(=O)n(C)c(=O)c2cn(C(c3ccccc3)c3ccccc3)cc21
IC50 ([1]; T-cell): 1460 nM

COc1ccc(Cn2cc3c(c2CN2CCOCC2)c(=O)n(C)c(=O)n3CC(C)C)cc1
IC50 ([1]; T-cell): 800 nM | Ki (Jurkat [3]): 315 nM

COC(=O)c1ccc(CNc2ccc3c(c2)c(=O)n(C)c(=O)n3CC(C)C)cc1
Inhibition (Jurkat [4]): 35%

COc1cccc(Cn2cc3c(=O)n(C)c(=O)n(CC(C)C)c3c2)c1
IC50 ([1]; T-cell): 275 nM

CC(C)Cn1c(=O)n(C)c(=O)c2cn([C@H](C)c3ccccc3)cc21
IC50 ([1]; T-cell): 1200 nM | Ki (Jurkat [3]): 562 nM

CC(C)Cn1c(=O)n(C)c(=O)c2cc(OCc3ccccc3)ccc21
IC50 ([1]; T-cell): 2500 nM

CNC(=O)CCCn1c(=O)c2cn(Cc3cccc4ccccc34)cc2n(CC(C)C)c1=O
IC50 (Jurkat [5]): Not Active

COc1ccc(Cn2cc3c(c2SC)c(=O)n(C)c(=O)n3CC(C)C)cc1
IC50 ([1]; T-cell): 360 nM | Ki (Jurkat [3]): 305 nM

CC(C)Cn1c(=O)n(C)c(=O)c2cn(Cc3ccc(Cl)cc3)cc21
IC50 ([1]; T-cell): 435 nM

CC(C)Cn1c(=O)n(C)c(=O)c2ccc(OCc3ccccc3)cc21
IC50 ([1]; T-cell): 2050 nM

CC(C)Cn1c(=O)n(C)c(=O)c2cn(Cc3cccc4ccccc34)cc21
IC50 ([1]; T-cell): 26 nM | Ki (Jurkat [2]): 23 nM

CCn1c(=O)c2cn(Cc3cccc4ccccc34)cc2n(CC(C)C)c1=O
IC50 ([1]; T-cell): 90 nM

CC(C)Cn1c(=O)n(C)c(=O)c2cc(CCc3ccccc3)ccc21
IC50 ([1]; T-cell): 4030 nM

COc1ccccc1Cn1cc2c(=O)n(C)c(=O)n(CC(C)C)c2c1
IC50 ([1]; T-cell): 275 nM | Ki (Jurkat [2]): 170 nM

CCn1c(=O)n(C)c(=O)c2cn(Cc3cccc4ccccc34)cc21
IC50 ([1]; T-cell): 440 nM

CC(C)Cn1c(=O)n(C)c(=O)c2cc3c(cc21)O[C@H](c1ccccc1)O3
IC50 ([1]; T-cell): 2250 nM

Cn1c(=O)c2cn(Cc3cccc4ccccc34)cc2n(CC2CC2)c1=O
IC50 ([1]; T-cell): 140 nM

CC(O)Cn1c(=O)n(C)c(=O)c2cn(Cc3cccc4ccccc34)cc21 (centres undefined)
IC50 ([1]; T-cell): 3950 nM | Ki (Jurkat [3]): 697 nM

Cc1c2c(cn1Cc1cccc3ccccc13)c(=O)n(C)c(=O)n2CC(C)C
IC50 ([1]; T-cell): 150 nM

COc1ccc(Cn2cc3c(=O)n(C)c(=O)n(CC(C)C)c3c2)cc1OC
IC50 ([1]; T-cell): 378 nM

CC(C)Cn1c(=O)n(C)c(=O)c2cn([C@@H](C)c3ccccc3)cc21
IC50 ([1]; T-cell): 1300 nM | Ki (Jurkat [3]): 301 nM

CC(C)Cn1c(=O)n(C)c(=O)c2cn(Cc3ccc4ccccc4c3)cc21
IC50 ([1]; T-cell): 75 nM | Ki (Jurkat [2]): 29.4 nM

CC(C)Cn1c(=O)n(C)c(=O)c2cc(NCc3ccc(C(=O)O)cc3)ccc21
Inhibition (Jurkat [4]): 30%

CC(C)n1c(=O)n(C)c(=O)c2cn(Cc3cccc4ccccc34)cc21
IC50 ([1]; T-cell): 21.5 nM | Ki (Jurkat [3]): 15.3 nM

CSc1ccc(Cn2cc3c(=O)n(C)c(=O)n(CC(C)C)c3c2)cc1
IC50 ([1]; T-cell): 260 nM

Cn1c(=O)c2cn(Cc3cccc4ccccc34)cc2n(CC2CCCCC2)c1=O
IC50 ([1]; T-cell): 1210 nM

CC(C)Cn1c(=O)n(C)c(=O)c2c(SCCCO)n(Cc3cccc4ccccc34)cc21
IC50 ([1]; T-cell): 6 nM | Ki (Jurkat [3]): 1.1 nM

CC(C)Cn1c(=O)[nH]c(=O)c2cn(Cc3cccc4ccccc34)cc21
IC50 ([1]; T-cell): 3000 nM

CC(C)CCn1c(=O)n(C)c(=O)c2cn(Cc3cccc4ccccc34)cc21
IC50 ([1]; T-cell): 815 nM

CC(C)Cn1c(=O)n(C)c(=O)c2cc(NCc3ccccc3)ccc21
IC50 ([1]; T-cell): 4470 nM

CC(C)Cn1c(=O)[nH]c(=O)c2cn(C3Cc4cccc5cccc3c45)cc21 (centres undefined)
IC50 ([1]; T-cell): 660 nM | Ki (Jurkat [3]): 454 nM

CC(C)Cn1c(=O)n(C)c(=O)c2cn(Cc3ccccc3F)cc21
IC50 ([1]; T-cell): 630 nM

CC(C)Cn1c(=O)n(C)c(=O)c2cn(Cc3ccc(O)cc3)cc21
IC50 ([1]; T-cell): 640 nM

CC(C)Cn1c(=O)n(C)c(=O)c2cc3c(cc21)O[C@](C)(c1ccccc1)O3
IC50 ([1]; T-cell): 4480 nM

Cc1ccc(Cn2cc3c(=O)n(C)c(=O)n(CC(C)C)c3c2)cc1
IC50 ([1]; T-cell): 320 nM

COc1ccc(Cn2cc3c(=O)n(C)c(=O)n(CC(C)C)c3c2)cc1
IC50 ([1]; T-cell): 240 nM

CC(C)Cn1c(=O)n(C)c(=O)c2cn(Cc3ccc(C(F)(F)F)cc3)cc21
IC50 ([1]; T-cell): 1300 nM

CC(C)Cn1c(=O)n(C)c(=O)c2cn(Cc3ccccc3)cc21
IC50 ([1]; T-cell): 870 nM

COc1cccc(Cn2cc3c(=O)n(C)c(=O)n(CC(C)C)c3c2)c1OC
IC50 ([1]; T-cell): 224 nM

CC(C)Cn1c(=O)n(C)c(=O)c2cn(Cc3cccc(Cl)c3Cl)cc21
IC50 ([1]; T-cell): 1200 nM

CC(C)Cn1c(=O)n(C)c(=O)c2ccc(NCc3ccccc3)cc21
Inhibition (Jurkat [4]): 40%

CC(C)Cn1c(=O)n(C)c(=O)c2cc(NCc3ccc(C(C)(C)C)cc3)ccc21
Inhibition (Jurkat [4]): 34%

COc1ccc(Cn2cc3c(=O)n(C)c(=O)n(CC(C)C)c3c2)cc1I
IC50 ([1]; T-cell): 166 nM

COc1ccc(Cn2cc3c(=O)n(C)c(=O)n(CC(C)C)c3c2)c(OC)c1
IC50 ([1]; T-cell): 310 nM | Ki (Jurkat [3]): 88 nM

CC(C)Cn1c(=O)n(C)c(=O)c2cn(C3CCc4ccccc43)cc21 (centres undefined)
IC50 ([1]; T-cell): 186 nM

CC(C)Cn1c(=O)n(C)c(=O)c2cn(Cc3ccc(O)c(I)c3)cc21
IC50 ([1]; T-cell): 89 nM

CC(C)Cn1c(=O)n(C)c(=O)c2cn(C3Cc4ccccc4C3)cc21
IC50 ([1]; T-cell): 312 nM | Ki (Jurkat [3]): 4.8 nM

CC(C)Cn1c(=O)n(C)c(=O)c2cc(NCc3ccccc3F)ccc21
IC50 ([1]; T-cell): 1320 nM

CCC(C)n1c(=O)n(C)c(=O)c2cn(C3Cc4cccc5cccc3c45)cc21 (stereo in doubt; 5g3)
IC50 ([1]; t-cell): 17 nM

CCC(C)n1c(=O)n(C)c(=O)c2cn(C3Cc4cccc5cccc3c45)cc21 (stereo in doubt; 5g4)
IC50 ([1]; t-cell): 48 nM

CCC(C)n1c(=O)n(C)c(=O)c2cn(C3Cc4cccc5cccc3c45)cc21 (stereo in doubt; 5g)
IC50 ([1]; t-cell): 5.4 nM

Source: ChEMBL document CHEMBL1128427, “Novel inhibitors of the nuclear factor of activated T cells (NFAT)-mediated transcription of beta-galactosidase: potential immunosuppressive and antiinflammatory agents” (J Med Chem, 1995)
